Experimental data taken from article PMC6445238 (Drug Design, Development and Therapy, 2019).
Entries after “also recorded” stand apart in the source; their conditions may differ.

Experiment: Multiple ascending dose
Type: in vivo, human
Settings: for CSF KM-819 concentration: day 7, 1 hour postdose
How it was run: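 Plasma was sampled on day 1 predose and at 0.25–12 h, on days 2–6 predose, and on day 7 predose and at 0.25–24 h. CSF was taken by lumbar puncture on day 1 predose and on day 7, 1 h after the last dose. Plasma was measured by UPLC-MS/MS with a deuterated internal standard, linear over 2–20,000 ng/mL (LOQ 2 ng/mL). Parameters came from non-compartmental analysis. Accumulation index = day 7 AUCtau and Cmax,ss over day 1 AUC0–24 and Cmax.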

Cc1nn(Cc2ccc(Br)cc2)c(C)c1NC(=O)CSc1ccccc1 [KM-819]
AUC0–24, geometric mean (CV%) (30 mg QD, day 1, young): 1,761 (21.3) ng·h/mL | Cmax, geometric mean (CV%) (30 mg QD, day 1, young): 512.0 (30.9) ng/mL | Tmax, median (min–max) (30 mg QD, day 1, young): 2.00 (1.00–6.00) h | CSF KM-819 concentration (30 mg QD): no CSF KM-819 concentrations were measurable | AUCtau, geometric mean (CV%) (30 mg QD, day 7, young): 1,572 (24.8) ng·h/mL | Cmax,ss, geometric mean (CV%) (30 mg QD, day 7, young): 418.5 (51.7) ng/mL | Tmax,ss, median (min–max) (30 mg QD, day 7, young): 2.00 (1.00–6.00) h | AUC0–24, geometric mean (CV%) (100 mg QD, day 1, young): 3,735 (38.5) ng·h/mL | Cmax, geometric mean (CV%) (100 mg QD, day 1, young): 1,009 (33.0) ng/mL | Tmax, median (min–max) (100 mg QD, day 1, young): 2.00 (1.00–4.00) h | mean CSF/Cmax ratio (100 mg QD, day 7, CSF 1 hour postdose): 0.067% | AUCtau, geometric mean (CV%) (100 mg QD, day 7, young): 3,477 (17.9) ng·h/mL | Cmax,ss, geometric mean (CV%) (100 mg QD, day 7, young): 1,012 (39.5) ng/mL | Cmin,ss, geometric mean (CV%) (100 mg QD, day 7, young): 9.983 (31.1) ng/mL | Tmax,ss, median (min–max) (100 mg QD, day 7, young): 3.00 (1.00–4.00) h | Cmax,ss in elderly relative to young (200 mg QD for 7 days, day 7): 191% | plasma exposure (AUCtau) in elderly relative to young (200 mg QD for 7 days, day 7): 102% | AUC0–24, geometric mean (CV%) (200 mg QD, day 1, elderly): 17,590 (53.3) ng·h/mL | Cmax, geometric mean (CV%) (200 mg QD, day 1, elderly): 3,542 (76.4) ng/mL | Tmax, median (min–max) (200 mg QD, day 1, elderly): 2.00 (1.00–6.00) h | AUC0–24, geometric mean (CV%) (200 mg QD, day 1, young): 6,485 (62.2) ng·h/mL | Cmax, geometric mean (CV%) (200 mg QD, day 1, young): 1,465 (77.2) ng/mL | Tmax, median (min–max) (200 mg QD, day 1, young): 3.00 (2.00–6.00) h | mean CSF/Cmax ratio (200 mg QD, day 7, CSF 1 hour postdose, elderly): 0.032% | mean CSF/Cmax ratio (200 mg QD, day 7, CSF 1 hour postdose, young): 0.074% | AUCtau, geometric mean (CV%) (200 mg QD, day 7, elderly): 16,250 (34.1) ng·h/mL | Cmax,ss, geometric mean (CV%) (200 mg QD, day 7, elderly): 3,231 (52.5) ng/mL | Cmin,ss, geometric mean (CV%) (200 mg QD, day 7, elderly): 44.82 (48.3) ng/mL | Tmax,ss, median (min–max) (200 mg QD, day 7, elderly): 2.00 (1.00–4.00) h | AUCtau, geometric mean (CV%) (200 mg QD, day 7, young): 8,023 (7.7) ng·h/mL | Cmax,ss, geometric mean (CV%) (200 mg QD, day 7, young): 1,111 (64.3) ng/mL | Cmin,ss, geometric mean (CV%) (200 mg QD, day 7, young): 32.44 (19.4) ng/mL | Tmax,ss, median (min–max) (200 mg QD, day 7, young): 4.00 (4.00–4.00) h | AUC0–24, geometric mean (CV%) (400 mg QD, day 1, young): 11,260 (37.1) ng·h/mL | Cmax, geometric mean (CV%) (400 mg QD, day 1, young): 3,163 (50.7) ng/mL | Tmax, median (min–max) (400 mg QD, day 1, young): 2.00 (1.00–6.00) h | mean CSF/Cmax ratio (400 mg QD, day 7, CSF 1 hour postdose): 0.049% | AUCtau, geometric mean (CV%) (400 mg QD, day 7, young): 19,530 (96.4) ng·h/mL | Cmax,ss, geometric mean (CV%) (400 mg QD, day 7, young): 3,172 (37.9) ng/mL | Cmin,ss, geometric mean (CV%) (400 mg QD, day 7, young): 75.14 (28.4) ng/mL | Tmax,ss, median (min–max) (400 mg QD, day 7, young): 2.00 (0.50–4.00) h | dose proportionality of plasma exposure (AUC) after repeated dosing (30–400 mg QD for 7 days, day 7): approximately dose-proportional; also recorded: dose-proportional increase | variability (CV%) of AUCtau and Cmax,ss (MAD): up to 96% | dose proportionality of AUC and Cmax after a single dose (MAD, day 1): less than dose-proportional increase | dose proportionality of Cmax after repeated dosing (MAD, day 7): less than dose-proportional increase | dose proportionality of Cmin after repeated dosing (MAD, day 7): slightly more than dose-proportional increase | Estimated mean slope, dose proportionality power model, Cmin,ss (MAD, day 7, N=21): 1.1852 | mean CSF/Cmax ratio (each cohort): less than 0.1% | time to steady-state (trough) concentrations (repeated QD dosing, each group): 5 days | CSF KM-819 concentration (≥100 mg QD): measurable in more than half of the CSF samples
